Data on 81 compounds can be found in PubChem BioAssay AID488830 (Molecular Libraries Program, Specialized Chemistry Center, …, 2010).

The IC50 is the concentration needed to halve the response being measured. The term pIC50 denotes the IC50 on a negative log10 scale, so that one unit is a factor of ten.

Each structure is given as a SMILES string. pIC50: −log10 of the molar value. The source made the active and inactive calls.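 The calls were made as follows: active = IC50 at or below 10 µM; inactive = the rest.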 Bounds are passed on as bounds.

This assay relates to HeLa UbG76V-GFP reporter turnover, GFP imaging. Put plainly: inhibitors of p97-dependent reporter degradation, SAR follow-up, imaging, human cell line, second optimization round (AID 488830). Put shortly: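 Buffer or medium: Chase medium with 2.5% FBS plus cycloheximide (50 µg/mL) | Material: UbG76V-GFP reporter HeLa cells | Detection: GFP fluorescence imaging, mean per-cell intensity over ~500 cells | Times: 1 h MG132 pre-treatment, then compound chase imaged 70–170 min | Read-out: IC50 from % remaining degradation rate constant | Also added: 4 µM MG132 reporter-loading pre-treatment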

On to `COc1ccc(CNc2nc(Nc3cccc(Cl)c3)nc3ccccc23)cc1`, for which the IC50 is 11 µM (inactive). On to `Cc1cccc(CNc2nc(Cl)nc3ccccc23)c1`, for which the IC50 is 22 µM (inactive). With `Cc1c(F)cccc1Nc1nc(NCc2ccccc2)c2ccccc2n1`, the pIC50 is 5.43. In the case of `Clc1cccc(CNc2nc(Nc3cccc(Cl)c3)nc3ccccc23)c1`, the IC50 is 15 µM (inactive).

Consider `COc1cccc2c(NCc3ccccc3)nc(NCc3ccccc3)nc12`, for which the IC50 was 10 µM (inactive). Turning to `CC(C)n1c2ccccc2c2nnc(SCC(=O)OCN3C(=O)c4ccccc4C3=O)nc21`, the IC50 was 20 µM (inactive).

Turning to `O=[N+]([O-])c1cccc(Nc2nc(NCc3ccccc3)c3ccccc3n2)c1`, the IC50 is 19 µM (inactive). Regarding `COc1ccc(Nc2nc(NCc3ccccc3)c3ccccc3n2)cc1F`, the pIC50 is 5.33. On to `Fc1cccc2c(NCc3ccccc3)nc(NCc3ccccc3)nc12`, for which the IC50 was 18 µM (inactive). Turning to `Cc1ccccc1CNc1nc(Cl)nc2ccccc12`, the IC50 was > 25 µM (inactive).

Regarding `Cc1ccc(Nc2nc(Nc3cccc(Cl)c3)nc3ccccc23)cc1`, the IC50 was > 30 µM (inactive). In the case of `CC1(C)N(O)CC(c2cccs2)=[N+]1[O-]`, the IC50 was > 25 µM (inactive).

Consider `Cc1cc(F)cc(Nc2nc(NCc3ccccc3)c3ccccc3n2)c1`, for which the pIC50 was 5.27. As to `N#Cc1ccc2c(NCc3ccccc3)nc(NCc3ccccc3)nc2c1`, the IC50 was 21 µM (inactive). As for `Cc1ccc(Cl)cc1Nc1nc(NCc2ccccc2)c2ccccc2n1`, the negative-log IC50 (pIC50) was 5.15. With `O=C(NCc1ccco1)c1cc(S(=O)(=O)N2CCOCC2)ccc1Cl`, the IC50 was > 25 µM (inactive). Turning to `Clc1cccc(Nc2nc(NCc3cccc(Br)c3)c3ccccc3n2)c1`, the pIC50 was 5.00.

With `FC(F)(F)c1cccc(Nc2nc(NCc3ccccc3)c3ccccc3n2)c1`, the IC50 was 21 µM (inactive). Take `Fc1ccc2c(NCc3ccccc3)nc(NCc3ccccc3)nc2c1`: the pIC50 is 5.21. Take `FC(F)(F)c1ccc2c(NCc3ccccc3)nc(NCc3ccccc3)nc2c1`: the IC50 was 19 µM (inactive). Take `COc1cccc(CNc2nc(Nc3cccc(Cl)c3)nc3ccccc23)c1`: the pIC50 is 5.00. In the case of `CC(C)(C)NC(=O)Nc1ccc2nccnc2c1`, the IC50 is > 25 µM (inactive).

On to `Fc1ccc(CNc2nc(Nc3cccc(Cl)c3)nc3ccccc23)cc1`, for which the pIC50 is 5.24. As for `Fc1cccc(CNc2nc(Nc3cccc(Cl)c3)nc3ccccc23)c1`, the pIC50 was 5.20. As for `Clc1cccc(Nc2nc(NCc3ccccc3Br)c3ccccc3n2)c1`, the IC50 is 12 µM (inactive). As to `COc1ccc(F)cc1Nc1nc(NCc2ccccc2)c2ccccc2n1`, the pIC50 was 5.03.

Consider `Fc1ccccc1-c1nc(NCc2ccccc2)c2ccccc2n1`, for which the pIC50 is 5.10. Turning to `COc1cccc(CNc2nc(Cl)nc3ccccc23)c1`, the IC50 is 13 µM (inactive). Turning to `CCOC(=O)NC(NC(=O)OCC)C(=O)c1ccc(F)cc1`, the IC50 is > 25 µM (inactive).

Turning to `COc1ccc(Cl)cc1Nc1nc(NCc2ccccc2)c2ccccc2n1`, the IC50 is 16 µM (inactive). As for `Clc1cccc(Nc2nc(NCc3ccccc3Cl)c3ccccc3n2)c1`, the IC50 was 18 µM (inactive). For `c1ccc(CNc2nc(N3CCOc4ccccc43)nc3ccccc23)cc1`, the negative logarithm of the IC50 (pIC50) is 5.15. Regarding `Cc1ccc(Nc2nc(NCc3ccccc3)c3ccccc3n2)cc1F`, the pIC50 is 5.28.

With `CN1CCN(S(=O)(=O)c2ccc(NC(=O)c3cccc(S(=O)(=O)N4CCCC4)c3)cc2)CC1`, the IC50 was > 25 µM (inactive). As to `Clc1cccc(CNc2nc(Cl)nc3ccccc23)c1`, the IC50 was 18 µM (inactive).

Consider `Fc1ccc(CNc2nc(Cl)nc3ccccc23)cc1`, for which the IC50 was 21 µM (inactive). As for `COc1ccccc1CNc1nc(Cl)nc2ccccc12`, the IC50 was 19 µM (inactive). In the case of `Fc1cccc(CNc2nc(Cl)nc3ccccc23)c1`, the IC50 is 20 µM (inactive).

With `COc1ccccc1CNc1nc(Nc2cccc(Cl)c2)nc2ccccc12`, the IC50 was 11 µM (inactive).

On to `Cc1ccc(Nc2nc(Nc3ccc(C)cc3)c3ccccc3n2)cc1`, for which the IC50 is 21 µM (inactive).

For the compound `c1ccc(CNc2nc(N3CCc4ccccc43)nc3ccccc23)cc1`, the IC50 was 11 µM (inactive). For the compound `Clc1ccc(CNc2nc(Nc3cccc(Cl)c3)nc3ccccc23)cc1`, the pIC50 was 5.12. In the case of `CC(C)Sc1oc(-c2ccco2)nc1S(=O)(=O)c1ccc(F)cc1`, the IC50 is 28 µM (inactive). As for `COc1ccc(CNc2nc(Cl)nc3ccccc23)cc1`, the IC50 is 18 µM (inactive).

On to `Cc1ccc(CNc2nc(Cl)nc3ccccc23)cc1`, for which the IC50 was > 25 µM (inactive). Consider `Cc1ccc(C2=[N+]([O-])C3(CCCCC/C3=N\O)N(O)C2(C)C)o1` (stereo unspecified), for which the IC50 was > 25 µM (inactive). `Brc1ccc2c(NCc3ccccc3)nc(NCc3ccccc3)nc2c1`: the IC50 is 10 µM (inactive). As for `Cc1ccc(CNc2nc(Nc3cccc(Cl)c3)nc3ccccc23)cc1`, the IC50 is 12 µM (inactive). Consider `Clc1nc(NCc2ccccc2Cl)c2ccccc2n1`, for which the IC50 was 11 µM (inactive).

For the compound `O=C1C(C=NCC2CCCO2)=C(O)c2ccccc21` (stereo unspecified), the IC50 was > 25 µM (inactive). For `Cc1ccc(F)cc1Nc1nc(NCc2ccccc2)c2ccccc2n1`, the pIC50 was 5.30. Turning to `c1ccc(CNc2nc(N3CCCc4ccccc43)nc3ccccc23)cc1`, the IC50 was 10 µM (inactive). Turning to `COc1ccc(Nc2nc(Nc3cccc(Cl)c3)nc3ccccc23)cc1`, the IC50 was 13 µM (inactive). On to `Clc1ccc2nc(NCc3ccccc3)nc(NCc3ccccc3)c2c1`, for which the pIC50 was 5.18. Regarding `COc1ccc2nc(NCc3ccccc3)nc(NCc3ccccc3)c2c1`, the negative logarithm of the IC50 (pIC50) was 5.07. In the case of `Clc1ccc(CNc2nc(Cl)nc3ccccc23)cc1`, the IC50 is 14 µM (inactive). Consider `Clc1cccc(Nc2nc(NCc3ccc(Br)cc3)c3ccccc3n2)c1`, for which the IC50 is 10 µM (inactive). For the compound `Clc1nc(NCc2ccccc2Br)c2ccccc2n1`, the IC50 was 13 µM (inactive).

Consider `Fc1ccccc1CNc1nc(Nc2cccc(Cl)c2)nc2ccccc12`, for which the negative-log IC50 (pIC50) was 5.11. With `Brc1cccc2c(NCc3ccccc3)nc(NCc3ccccc3)nc12`, the IC50 was > 30 µM (inactive). On to `Cc1c(Cl)cccc1Nc1nc(NCc2ccccc2)c2ccccc2n1`, for which the pIC50 is 5.26. The same measure, in the same setting: as for `Clc1ccc2c(NCc3ccccc3)nc(NCc3ccccc3)nc2c1`, the figure is 5.20; as for `COc1cc2nc(NCc3ccccc3)nc(NCc3ccccc3)c2cc1OC`, 5.06. For the compound `COc1c(F)cccc1Nc1nc(NCc2ccccc2)c2ccccc2n1`, the IC50 is 12 µM (inactive). Still for that read-out and setting: as for `Clc1ccc(Nc2nc(Nc3cccc(Cl)c3)nc3ccccc23)cc1`, the figure is 21 µM (inactive); as for `Clc1cccc2nc(NCc3ccccc3)nc(NCc3ccccc3)c12`, 16 µM (inactive); as for `Clc1nc(NCc2ccc(Br)cc2)c2ccccc2n1`, 15 µM (inactive).

As to `Fc1ccc2nc(NCc3ccccc3)nc(NCc3ccccc3)c2c1`, the pIC50 is 5.09. For `O=S(=O)(NC1CCCCC1)c1ccc(Br)cc1`, the IC50 is > 30 µM (inactive). For the compound `c1ccc(CNc2nc(N3CCNc4ccccc43)nc3ccccc23)cc1`, the pIC50 was 5.20.

Consider `Clc1nc(NCc2cccc(Br)c2)c2ccccc2n1`, for which the IC50 is 19 µM (inactive). The same measure, in the same setting: as for `CC(=O)Nc1ccc(NC(=O)c2ccccc2F)cc1`, the figure is > 25 µM (inactive).

Take `Fc1ccccc1CNc1nc(Cl)nc2ccccc12`: the IC50 is 15 µM (inactive). As for `c1ccc(Nc2nc(Nc3ccccc3)c3ccccc3n2)cc1`, the pIC50 is 5.14. In the case of `Cc1cccc(CNc2nc(Nc3cccc(Cl)c3)nc3ccccc23)c1`, the pIC50 is 5.01. Turning to `O=C(C1CCCN(S(=O)(=O)c2cnc[nH]2)C1)N(CCc1ccccc1)Cc1ccccc1` (stereo unspecified), the IC50 was 12 µM (inactive). The same measure, in the same setting: as for `Clc1cccc(Nc2nc(Nc3ccccc3)c3ccccc3n2)c1`, the figure is 12 µM (inactive). As to `COc1c(Cl)cccc1Nc1nc(NCc2ccccc2)c2ccccc2n1`, the pIC50 is 5.20. For `Cc1ccc2c(NCc3ccccc3)nc(NCc3ccccc3)nc2c1`, the pIC50 was 5.21. Take `COc1ccc(Nc2nc(Nc3ccc(OC)cc3)c3ccccc3n2)cc1`: the IC50 is 23 µM (inactive).

For `Fc1cccc2nc(NCc3ccccc3)nc(NCc3ccccc3)c12`, the IC50 was 13 µM (inactive).
